Results of several laboratories.
Lines come from different studies, so protocols differ.
Target: Serine/threonine-protein kinase TAO3 (TAOK3, Homo sapiens, UniProt Q9H2K8)
Residues used in one study (Q9H2K8 1-898): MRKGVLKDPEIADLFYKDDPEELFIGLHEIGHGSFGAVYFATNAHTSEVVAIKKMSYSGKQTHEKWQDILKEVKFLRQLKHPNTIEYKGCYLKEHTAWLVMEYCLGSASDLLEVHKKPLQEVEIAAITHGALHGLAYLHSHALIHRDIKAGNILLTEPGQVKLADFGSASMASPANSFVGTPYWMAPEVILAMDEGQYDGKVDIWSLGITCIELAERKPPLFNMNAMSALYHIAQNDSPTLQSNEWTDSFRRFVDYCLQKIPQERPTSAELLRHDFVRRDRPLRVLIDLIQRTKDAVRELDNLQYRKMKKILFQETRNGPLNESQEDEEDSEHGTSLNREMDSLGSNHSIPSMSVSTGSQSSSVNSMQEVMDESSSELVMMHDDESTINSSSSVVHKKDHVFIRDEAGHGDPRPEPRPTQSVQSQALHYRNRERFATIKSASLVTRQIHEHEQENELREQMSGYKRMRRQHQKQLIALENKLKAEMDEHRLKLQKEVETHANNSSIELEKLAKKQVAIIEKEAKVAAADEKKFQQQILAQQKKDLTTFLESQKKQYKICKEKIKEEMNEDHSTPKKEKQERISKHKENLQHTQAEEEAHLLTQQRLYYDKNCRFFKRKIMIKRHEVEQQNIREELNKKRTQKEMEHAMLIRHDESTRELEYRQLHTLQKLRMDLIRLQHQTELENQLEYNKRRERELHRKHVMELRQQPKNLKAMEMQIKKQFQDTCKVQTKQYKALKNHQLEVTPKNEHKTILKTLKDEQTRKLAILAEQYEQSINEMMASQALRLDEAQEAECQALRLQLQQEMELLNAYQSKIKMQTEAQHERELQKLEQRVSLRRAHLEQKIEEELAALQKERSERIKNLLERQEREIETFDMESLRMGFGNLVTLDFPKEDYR

For `Cc1nn(C)cc1-c1nc2c(N3CCN(Cc4ccc(Cl)cc4)CC3)c(Cl)cnc2[nH]1`, the remaining binding was 87% (binding, competition with immobilised ligand; 1 µM).
With `Cn1cc(-c2cccc(N3CCc4c(sc5c4CC(C)(C)C5)C3=O)c2CO)cc(Nc2ccncn2)c1=O` the inhibition was 1% (enzyme activity, inhibitor; 1 µM).
`CC(C)(C)c1cc(C=C(C#N)C#N)cc(Br)c1O` has a remaining activity of 122% (enzyme activity, inhibitor; 0.5 µM).
`Cn1cncc1[C@](O)(COc1ccc(C#N)cc1-c1ccc(OC(F)(F)F)cc1)c1ccc(C#N)cc1` has a remaining binding of 87% (cell-free assay, competition with immobilised ligand; 1 µM).
The remaining binding of `Nc1ncc(-c2nc(N3CCOCC3)nc(N3CCOCC3)n2)c(C(F)F)n1` is reported as 70% (binding, competition with immobilised ligand; 10 µM).
`N#CC1(c2ccccn2)CCN(Cc2cc(C(=O)O)c(=O)n3ccccc23)CC1` has a remaining binding of 78% (cell-free assay, competition with immobilised ligand; 1 µM).
`Cn1cc(-c2cc(F)cc(N3CCn4c(cc5c4CCCC5)C3=O)c2CO)cc(Nc2ccc(N3CCN(C4COC4)CC3)cn2)c1=O` has an inhibition of -6% (enzyme activity, inhibitor; 0.1 µM).
The remaining signal of `O=c1[nH]c2ccccc2n1C1CCN(Cc2ccc(-c3[nH]c4cc5ncnc5cc4nc3-c3ccccc3)cc2)CC1` is reported as 111% (cell-free assay; 0.5 µM).
`COc1ncccc1-c1cnn2ccc(N3CCN(C(=O)OC(C)C)CC3)nc12` gave a remaining binding of 75% (binding, competition with immobilised ligand; 1 µM).
